Results from ChEMBL document CHEMBL4689842, “EUbOPEN Chemogenomics Library wave 1” (2021).
Where “and” joins values, the source holds several entries; their conditions need not be identical. Identical values can stand only once.

System: HEK-293T
Assay: Multiplex assay against HEK293T;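 for Population Tubulin-Different-Phenotype (%): share of the cells with healthy nuclei that show this phenotype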
Type: toxicity, cell-based
Details: human
Method in brief: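 Compound was added to live cells that had been stained at seeding with Hoechst33342, BioTracker Green Microtubule Cytoskeleton Dye, MitoTracker Red and Annexin V Alexa Fluor 680, and imaging followed on a CQ1 microscope at 37°C and 5% CO2. CellPathfinder machine-learning gating divided cells into Hoechst high-intensity objects or normal cells, normal cells into healthy, pyknosed or fragmented nuclei, and pyknosed cells into mitotic or apoptotic. Tubulin, mitochondrial-mass and membrane-permeability phenotypes are per cents of healthy-nucleus cells.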

[1] = 12 h, 1 µM, compound concentration 1 uM, replicate 1
[2] = 12 h, 1 µM, compound concentration 1 uM, replicate 2
[3] = 12 h, 10 µM, compound concentration 10 uM, replicate 1
[4] = 12 h, 10 µM, compound concentration 10 uM, replicate 2
[5] = 24 h, 1 µM, compound concentration 1 uM, replicate 1
[6] = 24 h, 1 µM, compound concentration 1 uM, replicate 2
[7] = 24 h, 10 µM, compound concentration 10 uM, replicate 1
[8] = 24 h, 10 µM, compound concentration 10 uM, replicate 2

Compound: CNC(=O)c1ccc(Nc2ncc(C(F)(F)F)c(NCc3nccnc3N(C)S(C)(=O)=O)n2)cc1 [DEFACTINIB]
- Population Apoptotic (%) [1]: 27%
- Population Fragmented Nuclei (%) [1]: 14% and 16%
- Population Healthy Nuclei (%) [1]: 72% and 59%
- Population Hoechst High Intensity Objects (%) [1]: 11% and 18%
- Population Membrane Permeable-Phenotype (%) [1]: 4% and 6%
- Population Mitochondria Different-Phenotype (%) [1]: 6% and 8%
- Population Mitotic Cells (%) [1]: 72% and 74%
- Population Normal (%) [1]: 88% and 81%
- Population Pyknosed Nuclei (%) [1]: 13% and 24%
- Total Cell Count [1]: 689 and 588
- Population Apoptotic (%) [2]: 25% and 12%
- Population Fragmented Nuclei (%) [2]: 9% and 3%
- Population Healthy Nuclei (%) [2]: 84% and 92%
- Population Hoechst High Intensity Objects (%) [2]: 3%
- Population Membrane Permeable-Phenotype (%) [2]: 2% and 3%
- Population Mitochondria Different-Phenotype (%) [2]: 10% and 19%
- Population Mitotic Cells (%) [2]: 75% and 87%
- Population Normal (%) [2]: 96%
- Population Pyknosed Nuclei (%) [2]: 6% and 3%
- Total Cell Count [2]: 1140 and 1057
- Population Apoptotic (%) [3]: 27%
- Population Fragmented Nuclei (%) [3]: 17% and 16%
- Population Healthy Nuclei (%) [3]: 62% and 66%
- Population Hoechst High Intensity Objects (%) [3]: 11% and 13%
- Population Membrane Permeable-Phenotype (%) [3]: 7% and 4%
- Population Mitochondria Different-Phenotype (%) [3]: 12% and 5%
- Population Mitotic Cells (%) [3]: 72%
- Population Normal (%) [3]: 88% and 86%
- Population Pyknosed Nuclei (%) [3]: 20% and 17%
- Total Cell Count [3]: 704 and 581
- Population Fragmented Nuclei (%) [4]: 3% and 7%
- Population Healthy Nuclei (%) [4]: 90% and 87%
- Population Hoechst High Intensity Objects (%) [4]: 5% and 2%
- Population Membrane Permeable-Phenotype (%) [4]: 6% and 1%
- Population Mitochondria Different-Phenotype (%) [4]: 21% and 10%
- Population Mitotic Cells (%) [4]: 78% and 96%
- Population Normal (%) [4]: 94% and 97%
- Population Pyknosed Nuclei (%) [4]: 6% and 4%
- Total Cell Count [4]: 770 and 1490
- Population Apoptotic (%) [5]: 23% and 19%
- Population Fragmented Nuclei (%) [5]: 15% and 17%
- Population Healthy Nuclei (%) [5]: 77% and 62%
- Population Hoechst High Intensity Objects (%) [5]: 6% and 14%
- Population Membrane Permeable-Phenotype (%) [5]: 6%
- Population Mitochondria Different-Phenotype (%) [5]: 4% and 12%
- Population Mitotic Cells (%) [5]: 76% and 80%
- Population Normal (%) [5]: 93% and 85%
- Population Pyknosed Nuclei (%) [5]: 7% and 19%
- Population Tubulin-Different-Phenotype (%) [5]: 10% and 26%
- Total Cell Count [5]: 751 and 618
- Population Apoptotic (%) [6]: 14% and 11%
- Population Healthy Nuclei (%) [6]: 74% and 91%
- Population Hoechst High Intensity Objects (%) [6]: 3% and 5%
- Population Membrane Permeable-Phenotype (%) [6]: 3%
- Population Mitotic Cells (%) [6]: 85% and 88%
- Population Normal (%) [6]: 96% and 94%
- Population Pyknosed Nuclei (%) [6]: 3% and 2%
- Total Cell Count [6]: 1868 and 1334
- Population Apoptotic (%) [7]: 33% and 18%
- Population Fragmented Nuclei (%) [7]: 16% and 15%
- Population Healthy Nuclei (%) [7]: 66% and 78%
- Population Hoechst High Intensity Objects (%) [7]: 11% and 7%
- Population Membrane Permeable-Phenotype (%) [7]: 6% and 4%
- Population Mitotic Cells (%) [7]: 66% and 81%
- Population Normal (%) [7]: 88% and 92%
- Population Tubulin-Different-Phenotype (%) [7]: 24% and 11%
- Total Cell Count [7]: 732 and 672
- Population Healthy Nuclei (%) [8]: 90% and 75%
- Population Hoechst High Intensity Objects (%) [8]: 3%
- Population Membrane Permeable-Phenotype (%) [8]: 8% and 3%
- Population Mitotic Cells (%) [8]: 71% and 92%
- Population Normal (%) [8]: 96%
- Population Pyknosed Nuclei (%) [8]: 4% and 2%
- Total Cell Count [8]: 961 and 2290
